Data published in ChEMBL document CHEMBL1158832, “Bioactive tetrahydrofuran lignans from Peperomia dindygulensis” (J Nat Prod, 2005).
≈ marks a conversion by molar mass, not a printed value.

Tests used:
[1] = system: WI-38 VA13; test: Cytotoxicity against human VA13 cells after 48 hrs by WST8 assay; assay type: functional, cell-based; conditions: WI-38 VA13, 48 h
Summary of the method: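 VA-13 cells grown in RITC 80-7 with 10% FBS; ca. 5000 cells/well preincubated 24 h at 37 °C, 5% CO2, then compounds in DMSO added for 48 h. WST-8 added, formazan read at 450 nm; IC50 taken as 50% growth inhibition from viability-versus-concentration plot.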

[2] = system: HepG2; test: Cytotoxicity against human HepG2 cells after 48 hrs by WST8 assay; assay type: functional, cell-based; conditions: HepG2, 48 h
Summary of the method: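 About 5000 cells per well, preincubated 24 h at 37 °C in 5% CO2. Cells kept in D-MEM with 10% FBS and 80 µg/mL kanamycin. Samples were added in DMSO and incubated a further 48 h. WST-8 formazan was read at 450 nm, viability was plotted against concentration, and IC50 was taken as the concentration giving 50% growth inhibition.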

[3] = target: T1, P-glycoprotein (ABCB1) (Homo sapiens, UniProt P08183); test: Inhibition of P-glycoprotein-mediated multidrug resistance in adriamycin-resistant human A2780 cells assessed as calcein accumulation at 0.25 ug/ml after 15 mins relative to control; assay type: cell-based; conditions: probe calcein, values are per cent of control
[4] = target: T1, P-glycoprotein (ABCB1); test: Inhibition of P-glycoprotein-mediated multidrug resistance in adriamycin-resistant human A2780 cells assessed as calcein accumulation at 2.5 ug/ml after 15 mins relative to control; assay type: cell-based; conditions: probe calcein, values are per cent of control
[5] = target: T1, P-glycoprotein (ABCB1); test: Inhibition of P-glycoprotein-mediated multidrug resistance in adriamycin-resistant human A2780 cells assessed as calcein accumulation at 25 ug/ml after 15 mins relative to control; assay type: cell-based; conditions: probe calcein, values are per cent of control
[6] = target: T1, P-glycoprotein (ABCB1); test: Inhibition of P-glycoprotein-mediated multidrug resistance in adriamycin-resistant human A2780 cells assessed as calcein accumulation at 0.25 ug/ml after 15 mins relative to verapamil; assay type: cell-based; conditions: probe calcein
[7] = target: T1, P-glycoprotein (ABCB1); test: Inhibition of P-glycoprotein-mediated multidrug resistance in adriamycin-resistant human A2780 cells assessed as calcein accumulation at 2.5 ug/ml after 15 mins relative to verapamil; assay type: cell-based; conditions: probe calcein
[8] = target: T1, P-glycoprotein (ABCB1); test: Inhibition of P-glycoprotein-mediated multidrug resistance in adriamycin-resistant human A2780 cells assessed as calcein accumulation at 25 ug/ml after 15 mins relative to verapamil; assay type: cell-based; conditions: probe calcein
[9] = system: A549; test: Antiinflammatory activity against human A549 cells assessed as inhibition of IL-1-alpha-induced ICAM1 expression; assay type: functional, cell-based
Summary of the method: (§1)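 A549 cells, 2 × 10^4/well seeded the day before, preincubated 1 h ± test compounds, then stimulated with IL-1α (1 ng/mL) or TNF-α (10 ng/mL) for 6 h. Fixed in 1% paraformaldehyde, mouse anti-human ICAM-1 then peroxidase anti-mouse IgG; o-phenylenediamine/H2O2 substrate, pH 5.3, 20 min 37 °C, A415. Expression as % of stimulated minus unstimulated absorbance.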

[10] = system: A549; test: Antiinflammatory activity against human A549 cells assessed as inhibition of TNF-alpha-induced ICAM1 expression; assay type: functional, cell-based; summary of the method: as §1
[11] = system: A549; test: Cytotoxicity against human A549 cells after 24 hrs by MTT assay; assay type: functional, cell-based
Summary of the method: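 A549 cells, 2 × 10^4/well seeded the day before, exposed to test compounds 24 h; MTT 500 µg/mL pulsed for the final 4 h, formazan dissolved in 10% SDS overnight, A595. Viability as (sample − background)/(control − background) × 100.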

T1 sequence (P08183 whole entry): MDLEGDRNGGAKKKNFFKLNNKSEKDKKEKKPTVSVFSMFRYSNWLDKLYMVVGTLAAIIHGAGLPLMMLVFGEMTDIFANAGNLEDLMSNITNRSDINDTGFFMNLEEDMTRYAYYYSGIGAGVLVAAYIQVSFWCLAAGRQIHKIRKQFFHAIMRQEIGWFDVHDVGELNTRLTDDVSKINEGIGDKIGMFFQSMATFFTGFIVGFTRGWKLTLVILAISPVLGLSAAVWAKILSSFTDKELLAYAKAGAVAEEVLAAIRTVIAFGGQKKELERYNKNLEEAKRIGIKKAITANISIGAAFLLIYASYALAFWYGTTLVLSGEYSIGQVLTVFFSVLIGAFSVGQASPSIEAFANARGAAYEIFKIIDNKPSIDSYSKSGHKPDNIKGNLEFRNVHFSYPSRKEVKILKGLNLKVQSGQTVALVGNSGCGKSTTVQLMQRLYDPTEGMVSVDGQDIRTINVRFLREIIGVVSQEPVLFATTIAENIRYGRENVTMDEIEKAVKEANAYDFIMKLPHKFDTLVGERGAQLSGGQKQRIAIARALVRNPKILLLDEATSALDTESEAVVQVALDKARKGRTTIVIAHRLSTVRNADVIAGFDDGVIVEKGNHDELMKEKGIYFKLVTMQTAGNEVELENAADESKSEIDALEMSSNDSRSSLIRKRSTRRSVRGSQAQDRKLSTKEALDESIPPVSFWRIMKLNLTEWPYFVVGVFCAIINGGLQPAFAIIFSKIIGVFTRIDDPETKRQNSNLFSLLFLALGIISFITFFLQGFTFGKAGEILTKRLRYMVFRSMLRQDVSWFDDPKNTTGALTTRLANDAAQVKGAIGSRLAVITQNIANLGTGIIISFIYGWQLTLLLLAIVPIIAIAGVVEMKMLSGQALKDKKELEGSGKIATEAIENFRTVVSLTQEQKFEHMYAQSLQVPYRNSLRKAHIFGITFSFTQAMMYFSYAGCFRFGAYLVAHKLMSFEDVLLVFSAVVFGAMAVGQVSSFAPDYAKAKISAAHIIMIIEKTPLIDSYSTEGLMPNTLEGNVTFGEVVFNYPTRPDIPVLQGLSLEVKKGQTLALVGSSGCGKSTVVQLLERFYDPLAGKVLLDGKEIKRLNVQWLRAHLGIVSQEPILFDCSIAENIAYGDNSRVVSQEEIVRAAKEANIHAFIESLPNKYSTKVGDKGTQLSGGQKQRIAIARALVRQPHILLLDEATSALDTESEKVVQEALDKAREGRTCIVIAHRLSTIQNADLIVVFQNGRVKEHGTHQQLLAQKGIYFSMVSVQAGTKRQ

COc1cc([C@H]2O[C@H](c3cc(OC)c4c(c3)OCO4)[C@@H](COC(C)=O)[C@@H]2CO)cc2c1OCO2
IC50 [1]: 36.2 µg/mL (≈ 76.3 µM)

CC(C)[C@@H](C)/C=C/[C@@H](C)[C@H]1CC[C@H]2[C@@]3(O)C=C[C@@]4(O)C[C@@H](O)CC[C@]4(C)[C@H]3CC[C@]12C
IC50 [1]: 48.1 µg/mL (≈ 112 µM) | IC50 [2]: 47.9 µg/mL (≈ 111 µM) | response, % of control at 0.25 h, 0.25 ug/ml [3]: 97% | response, % of control at 0.25 h, 2.5 ug/ml [4]: 106% | response, % of control at 0.25 h, 25 ug/ml [5]: 95% | inhibition at 0.25 h, 0.25 ug/ml [6]: 109% | inhibition at 0.25 h, 2.5 ug/ml [7]: 111% | inhibition at 0.25 h, 25 ug/ml [8]: 73%

COc1cc([C@@H]2O[C@H](c3cc(OC)c4c(c3)OCO4)[C@@H](COC(C)=O)[C@@H]2COC(C)=O)cc(OC)c1O
IC50 [1]: 47.4 µg/mL (≈ 91.4 µM) | response, % of control at 0.25 h, 0.25 ug/ml [3]: 88% | response, % of control at 0.25 h, 2.5 ug/ml [4]: 95% | response, % of control at 0.25 h, 25 ug/ml [5]: 101% | inhibition at 0.25 h, 0.25 ug/ml [6]: 100% | inhibition at 0.25 h, 2.5 ug/ml [7]: 99% | inhibition at 0.25 h, 25 ug/ml [8]: 78% | IC50 [9]: 84.4 µM | IC50 [10]: 38.6 µM | Activity [11]: Not toxic

COc1cc([C@@H]2O[C@H](c3cc(OC)c4c(c3)OCO4)[C@@H](COC(C)=O)[C@@H]2CO)cc(OC)c1OC
response, % of control at 0.25 h, 0.25 ug/ml [3]: 97% | response, % of control at 0.25 h, 2.5 ug/ml [4]: 105% | response, % of control at 0.25 h, 25 ug/ml [5]: 138% | inhibition at 0.25 h, 0.25 ug/ml [6]: 110% | inhibition at 0.25 h, 2.5 ug/ml [7]: 110% | inhibition at 0.25 h, 25 ug/ml [8]: 107% | IC50 [9]: 189 µM | IC50 [10]: 105 µM | Activity [11]: Not toxic

O=C1CCCC(=O)C1C(=O)CCc1ccccc1
IC50 [1]: 40.5 µg/mL (≈ 166 µM)

COc1cc([C@H]2O[C@@H](c3cc(OC)c4c(c3)OCO4)[C@@H](COC(C)=O)[C@@H]2CO)cc2c1OCO2
response, % of control at 0.25 h, 0.25 ug/ml [3]: 76% | response, % of control at 0.25 h, 2.5 ug/ml [4]: 85% | response, % of control at 0.25 h, 25 ug/ml [5]: 94% | inhibition at 0.25 h, 0.25 ug/ml [6]: 86% | inhibition at 0.25 h, 2.5 ug/ml [7]: 89% | inhibition at 0.25 h, 25 ug/ml [8]: 72%

COc1ccc(-c2cc(=O)c3c(O)cc(OC)cc3o2)cc1 [APIGENIN DIMETHYLETHER]
IC50 [1]: 38.9 µg/mL (≈ 130 µM)
